Experimental data published in publication PMC4618649 (Pharmacology Research & Perspectives, 2015).
Like-named read-outs stand apart in the source and are kept apart here. Each block holds one molecule with its values, some of them ahead of it.

Legend:
rCYP2C8 = target: T1, rCYP2C8 (Homo sapiens, UniProt P10632); experiment: Substrate depletion by human recombinant CYP2C8; assay type: in vitro ADME; details: rCYP2C8
T1 sequence (P10632 1-490): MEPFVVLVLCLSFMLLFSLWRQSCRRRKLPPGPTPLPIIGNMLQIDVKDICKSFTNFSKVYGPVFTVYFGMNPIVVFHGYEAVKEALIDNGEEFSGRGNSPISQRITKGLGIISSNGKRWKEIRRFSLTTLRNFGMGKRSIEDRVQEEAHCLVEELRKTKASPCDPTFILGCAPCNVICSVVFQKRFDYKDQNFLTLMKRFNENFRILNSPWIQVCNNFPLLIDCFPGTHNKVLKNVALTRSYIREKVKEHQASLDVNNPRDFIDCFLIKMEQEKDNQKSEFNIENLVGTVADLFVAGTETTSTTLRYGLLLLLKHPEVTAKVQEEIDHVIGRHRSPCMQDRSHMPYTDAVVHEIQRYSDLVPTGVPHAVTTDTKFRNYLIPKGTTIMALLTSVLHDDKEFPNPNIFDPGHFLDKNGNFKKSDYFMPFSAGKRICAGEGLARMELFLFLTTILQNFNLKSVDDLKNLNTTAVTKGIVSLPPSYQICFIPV
Procedure, shortened: (§1)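 Human recombinant CYPs were insect-cell microsomes, with CYPb5 co-expressed if available, plus a no-CYP membrane control. Test compound (30 or 300 nmol/L) was incubated with matrix (0.25 mg/mL) and buffer. NADPH (1 mmol/L) started the reaction, and acetonitrile with internal standard stopped it after 5 or 30 min. CLint came from −kdep and the amount of rCYP, scaled to HLM by relative activity factor.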

CYP2C8 (rCYP2C8) = target: T2, CYP2C8 (rCYP2C8) (Homo sapiens, UniProt P10632); experiment: Substrate depletion by human recombinant CYP2C8; assay type: in vitro ADME; details: human, recombinant CYP2C8 Supersomes (insect cell microsomes)
T2 sequence (P10632 1-490): T1 sequence (P10632 1-490)
Procedure, shortened: as §1

[1] = Substrate depletion in human liver microsomes; assay type: in vitro ADME; details: both, human, human liver microsomes
[2] = test system: Human liver microsomes (HLMs); experiment: Substrate depletion in human liver microsomes; assay type: in vitro ADME; details: largest k calculated, used to approximate first-order conditions; HLMs 0.25 mg/mL
[3] = Phase 1 disposition study: excretion and mass balance; assay type: in vivo, human
Procedure, shortened: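 Five healthy males received a single oral 100 mg dose containing ~100 μCi 14C-label. Urine and feces were collected to 216 h, and expired air at selected times to 48 h for 14CO2. Radioactivity was counted by liquid scintillation, either directly (urine, expired air) or after combustion (feces). Cumulative fraction of dose was summed over collection periods.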

[4] = patients with dyslipidemia, alone or with statins; ref Nicholls et al. [2011]; cited from earlier work
[5] = Phase 1 DDI study with gemfibrozil in healthy subjects; assay type: in vivo, human; details: for Ratio of geometric LS means, AUC(0–τ), evacetrapib + gemfibrozil versus evacetrapib (90% CI) / Ratio of geometric LS means, Cmax, evacetrapib + gemfibrozil versus evacetrapib (90% CI): 130 mg QD, 600 mg gemfibrozil BID
[6] = ref Mantlo and Escribano [2014]; Cannady 2013; cited from earlier work
CYP3A (rCYP3A4) = CYP3A (rCYP3A4) (Homo sapiens, UniProt P08684); experiment: Substrate depletion by human recombinant CYP3A4; assay type: in vitro ADME
Procedure, shortened: as §1

[7] = assay type: in vivo, human; details: for % AUC(tlast–∞): geometric mean (range)
Procedure, shortened: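 Five healthy males received a single oral 100 mg dose containing ~100 μCi 14C-label, with blood sampled to 192 h. Plasma parent was measured by LC/MS/MS (range 1–1000 ng/mL). Total radioactivity was counted by liquid scintillation, directly in plasma and after combustion for whole blood. Parameters were derived noncompartmentally. Adverse events were recorded.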

[8] = Phase 1 DDI study with ketoconazole in healthy subjects; assay type: in vivo, human; details: for Ratio of geometric LS means, AUC(0–∞), evacetrapib + ketoconazole versus evacetrapib (90% CI) / Ratio of geometric LS means, Cmax, evacetrapib + ketoconazole versus evacetrapib (90% CI): 100 mg evacetrapib, 400 mg ketoconazole daily; for CL/F: geometric mean (% CV)
Procedure, shortened: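 Twelve fasted healthy adults of both sexes (18–65 y, BMI 18–32 kg/m2) took part in a fixed-sequence study. Period 1 was a single oral 100 mg of test compound, sampled predose to 168 h. After a ≥14-day washout, Period 2 was ketoconazole 400 mg daily for 14 days with 100 mg test compound on Day 5, sampled for 240 h. Plasma LC/MS/MS range was 1–1000 ng/mL. Analysis was noncompartmental, with log ANOVA (treatment fixed, subject random) and 90% CIs; tmax was compared by Wilcoxon test. Adverse events were recorded.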

[9] = Phase 1 disposition study: metabolite radioprofiling in plasma and feces; assay type: in vivo, human; details: for Percent dose mean excreted in feces: single oral 100 mg 14C-evacetrapib
Procedure, shortened: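 Samples came from five healthy males after a single oral 100 mg dose (~100 μCi 14C). Plasma, feces and urine were extracted, dried and reconstituted in DMSO/acetonitrile/10 mmol/L ammonium acetate (1:3:3). Metabolites were separated by HPLC, and fractions were counted to build radiochromatograms. Structures were identified by LC/MS and LC/MS/MS (ion trap, plus Orbitrap accurate mass) in positive ion mode.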

[10] = ref Mantlo and Escribano [2014]; Cannady 2013; cited from earlier work; remark: listed apart in the source
[11] = both, human, plasma, oral, 130 mg
[12] = male, human, plasma, oral, 100 mg
[13] = both, human, plasma, oral, 100 mg
[14] = both, human, plasma, oral, 400 mg

Sequence of CYP3A (rCYP3A4) (P08684 whole entry): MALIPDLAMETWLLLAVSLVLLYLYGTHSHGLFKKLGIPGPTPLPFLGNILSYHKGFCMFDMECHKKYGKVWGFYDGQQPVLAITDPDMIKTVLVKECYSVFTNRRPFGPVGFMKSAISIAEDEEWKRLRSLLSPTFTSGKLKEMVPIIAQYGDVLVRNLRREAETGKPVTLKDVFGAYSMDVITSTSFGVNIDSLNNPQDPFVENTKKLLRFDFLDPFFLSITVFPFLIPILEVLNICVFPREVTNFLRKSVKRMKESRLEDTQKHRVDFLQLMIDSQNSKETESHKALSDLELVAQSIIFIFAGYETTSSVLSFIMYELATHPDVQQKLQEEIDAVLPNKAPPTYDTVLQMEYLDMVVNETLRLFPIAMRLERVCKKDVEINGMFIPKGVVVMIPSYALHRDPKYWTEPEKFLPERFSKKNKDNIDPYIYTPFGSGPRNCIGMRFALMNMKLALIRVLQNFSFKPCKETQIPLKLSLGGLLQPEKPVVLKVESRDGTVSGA

- CLint (rCYP2C8): 0.712 μL × min^−1 × pmol CYP^−1
- −kdep (rCYP2C8): 0.000707 s⁻¹
- microsomal CLint (CYP2C8 (rCYP2C8)): 19.9 µL/min/mg
- microsomal CLint [1]: 138 µL/min/mg
- substrate depletion rate constant k in HLMs [2]: 0.0345 min⁻¹
- dose excreted in feces ([3]; mean (±SD), up to 216 h): 93.1 % of the dose
- dose excreted in urine ([3]; mean (±SD), up to 216 h): 2.30 % of the dose
- levels of radioactivity in expired air ([3]; samples up to 48 h): negligible
- Ratio of geometric LS means, AUC(0–τ), evacetrapib + gemfibrozil versus evacetrapib (90% CI) [5]: 0.996
- Ratio of geometric LS means, Cmax, evacetrapib + gemfibrozil versus evacetrapib (90% CI) [5]: 1.02
- Ratio of geometric LS means, AUC(0–τ), evacetrapib + gemfibrozil versus evacetrapib (90% CI) ([5]; listed as Evacetrapib): 0.996 (0.922, 1.08)
- Ratio of geometric LS means, Cmax, evacetrapib + gemfibrozil versus evacetrapib (90% CI) ([5]; listed as Evacetrapib): 1.02 (0.933, 1.11)
- Tmax ([5]; both, human, plasma, oral): 3 h
- AUC [5, 11]: 11300 ng·h/mL
- Cmax [5, 11]: 1270 ng/mL
- Tmax [5, 11]: 4 h
- difference in median tmax between treatments ([5]; with versus without gemfibrozil): no significant difference
- microsomal CLint (CYP3A (rCYP3A4); human, recombinant CYP3A4 Supersomes (insect cell microsomes)): 186 µL/min/mg
- CLint (CYP3A (rCYP3A4); rCYP3A4 representing CYP3A): 4.257 μL × min^−1 × pmol CYP^−1
- −kdep (CYP3A (rCYP3A4); rCYP3A4 representing CYP3A): 0.002608 s⁻¹
- Average (%) of total radioactivity attributed to evacetrapib ([7]; based on AUC(0–36), plasma): 66%
- Average (%) of total radioactivity attributed to evacetrapib ([7]; based on AUC(0–∞), plasma): 52%
- Average (%) of total radioactivity attributed to evacetrapib ([7]; based on Cmax, plasma): 82%
- % AUC(tlast–∞) ([7]; blood total radioactivity, N = 4): 21 (18–24) ^2%
- association of evacetrapib-related material with red blood cells ([7]; from blood-to-plasma radioactivity ratios and hematocrit): negligible
- AUC(0-t) [7, 12]: 6250 ng·h/mL
- Cmax [7, 12]: 777 ng/mL
- Vd/F [7, 12]: 564 L
- half-life [7, 12]: 32.3 h
- AUC(0-inf) ([7]; male, human, plasma, po, 100 mg): 8250 ng·h/mL
- CL/F ([7]; plasma evacetrapib, geometric mean (CV)): 12.1 (20) L/h
- % AUC(tlast–∞) ([7]; plasma evacetrapib): 1 (0–4) %
- % AUC(tlast–∞) ([7]; plasma total radioactivity): 19 (13–26) %
- Ratio of geometric LS means, AUC(0–∞), evacetrapib + ketoconazole versus evacetrapib (90% CI) [8]: 2.37
- Ratio of geometric LS means, Cmax, evacetrapib + ketoconazole versus evacetrapib (90% CI) [8]: 1.94
- Ratio of geometric LS means, AUC(0–∞), evacetrapib + ketoconazole versus evacetrapib (90% CI) ([8]; listed as Evacetrapib): 2.37 (1.77, 3.18)
- Ratio of geometric LS means, Cmax, evacetrapib + ketoconazole versus evacetrapib (90% CI) ([8]; listed as Evacetrapib): 1.94 (1.39, 2.72)
- AUC(0-inf) [8, 13]: 5260 ng·h/mL
- Cmax [8, 13]: 332 ng/mL
- Tmax [8, 13]: 3 h
- Vd/F [8, 13]: 861 L
- Tmax [8, 14]: 3 h
- Vd/F [8, 14]: 592 L
- half-life [8, 14]: 63.2 h
- CL/F ([8]; evacetrapib alone): 19.0 (51) L/h
- CL/F ([8]; with 400 mg ketoconazole): 8.24 (57) L/h
- difference in median tmax between treatments ([8]; with versus without ketoconazole): no difference
- radioactive peaks in plasma ([9]; 24-h plasma samples, detected in only 3 subjects): only quantifiable radioactive peak
- dose eliminated via CYP-mediated (oxidative) metabolism ([9]; from fecal metabolites): Approximately 70%
- Dose eliminated in the select feces through 192 h postdose ([9]; percent dose mean): 89.86%
- Percent dose mean excreted in feces [9]: 17 % of the dose
- Percent dose mean excreted in feces ([9]; listed as Evacetrapib): 16.80 % of the dose
Structure (SMILES): Cc1cc(C)c2c(c1)[C@@H](N(Cc1cc(C(F)(F)F)cc(C(F)(F)F)c1)c1nnn(C)n1)CCCN2C[C@H]1CC[C@H](C(=O)O)CC1 [evacetrapib]
- HDL-C levels [4]: increased
- LDL-C levels [4]: decreased
- changes in blood pressure, aldosterone, cortisol, or electrolytes [4]: without producing substantial changes
- AEs considered to be related to the study drug ([5]; 5 of 24 subjects who received evacetrapib alone and/or with gemfibrozil): 10
- severity of all AEs ([5]; human, in vivo): mild
- AEs reported ([5]; whole study, reported by 12 subjects): 28
- protein binding [6]: high
- treatment-emergent adverse events (TEAEs) reported ([7]; reported by 2 of 5 subjects, single 100-mg dose): 5
- AEs related to evacetrapib as judged by the investigator ([7]; single 100-mg dose): Three
- severity of all AEs ([7]; single 100-mg dose): mild
- TEAEs considered mild ([8]; evacetrapib alone or in combination with ketoconazole): 16
- TEAEs reported ([8]; evacetrapib alone or in combination with ketoconazole, reported by 5 subjects): 18
- fraction of evacetrapib eliminated by CYPs ([9]; used in the static model): ~1 For determinations of fm, CYP3A4-mediated metabolism was considered to represent total CPY3A-mediated metabolism AUCi/AUC = 1/(1-fmCYP3A × fraction of evacetrapib eliminated by CYPs) where the fraction of evacetrapib eliminated by CYPs is approximately 0.7.
- drug solubility [10]: poor

Structure (SMILES): CC(=O)N1CCN(c2ccc(OCC3COC(Cn4ccnc4)(c4ccc(Cl)cc4Cl)O3)cc2)CC1 (stereo not shown) [ketoconazole, reference compound]
- TEAEs considered moderate ([8]; reported by subjects who received ketoconazole alone): 2
